Source: ChEMBL document CHEMBL4359830, “Discovery and structure-activity relationship of novel diphenylthiazole derivatives as BTK inhibitor with potent activity against B cell lymphoma cell lines” (Eur J Med Chem, 2019)
The source made the active and inactive calls. The calls are words filed in the database; no cut-off is given here.

How the values were obtained:
[1] = system: Ramos; assay: Induction of apoptosis in human Ramos cells assessed as late apoptotic cells at 1 uM measured after 15 mins by Annexin-V-APC staining-based flow cytometric analysis (reference value: 1.85 %); type: functional
[2] = system: Ramos; assay: Induction of apoptosis in human Ramos cells assessed as early apoptotic cells at 5 uM measured after 15 mins by Annexin-V-APC staining-based flow cytometric analysis (reference value: 0.14 %); type: functional
[3] = target: T1, Tyrosine-protein kinase BTK (Homo sapiens, UniProt Q06187); assay: Inhibition of human recombinant full length N-terminal His tagged BTK expressed in baculovirus infected Sf9 cells using poly (Glu,Tyr) 4:1 as substrate measured after 60 mins in presence of ATP by ADP-Glo kinase assay
[4] = system: Raji; assay: Induction of apoptosis in human Raji cells assessed as late apoptotic cells at 3 uM measured after 15 mins by Annexin-V-APC staining-based flow cytometric analysis (reference value: 0.57 %); type: functional
[5] = system: Raji; assay: Induction of apoptosis in human Raji cells assessed as late apoptotic cells at 5 uM measured after 15 mins by Annexin-V-APC staining-based flow cytometric analysis (reference value: 0.57 %); type: functional
[6] = system: Ramos; assay: Induction of apoptosis in human Ramos cells assessed as late apoptotic cells at 5 uM measured after 15 mins by Annexin-V-APC staining-based flow cytometric analysis (reference value: 1.85 %); type: functional
[7] = system: Raji; assay: Induction of apoptosis in human Raji cells assessed as late apoptotic cells at 1 uM measured after 15 mins by Annexin-V-APC staining-based flow cytometric analysis (reference value: 0.57 %); type: functional
[8] = system: Ramos; assay: Induction of apoptosis in human Ramos cells assessed as early apoptotic cells at 0.1 uM measured after 15 mins by Annexin-V-APC staining-based flow cytometric analysis (reference value: 0.14 %); type: functional
[9] = system: Ramos; assay: Cell cycle arrest in human Ramos cells assessed as accumulation at S phase at 5 uM measured after 48 hrs by propidium iodide/RNase staining based flow cytometric analysis (reference value: 56.35 %); type: functional
[10] = system: Raji; assay: Induction of apoptosis in human Raji cells assessed as viable cells at 5 uM measured after 15 mins by Annexin-V-APC staining-based flow cytometric analysis (reference value: 97.5 %); type: functional; details: Homo sapiens, Raji, 0.25 h; read-out: Activity
[11] = system: Ramos; assay: Cell cycle arrest in human Ramos cells assessed as accumulation at G2/M phase at 5 uM measured after 48 hrs by propidium iodide/RNase staining based flow cytometric analysis (reference value: 5.98 %); type: functional
[12] = system: Raji; assay: Antiproliferative activity against human Raji cells at 40 uM measured after 72 hrs by CCK-8 assay relative to control; type: functional; details: Homo sapiens, Raji, 72 h
Summary of the method: (§1)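 Ramos or Raji cells in RPMI-1640 with 10% FBS and 1% penicillin-streptomycin at 37 °C, 5% CO2. Seeded at 2000–3000 cells/well one day before compound addition. Exposure 72 h, then CCK-8 with absorbance at 450 nm. […] Single-point inhibition at 40 µM reported as mean ± standard deviation.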

[13] = system: Raji; assay: Induction of apoptosis in human Raji cells assessed as viable cells at 0.1 uM measured after 15 mins by Annexin-V-APC staining-based flow cytometric analysis (reference value: 97.5 %); type: functional; details: 0.25 h, read-out: Activity
[14] = system: Ramos; assay: Cell cycle arrest in human Ramos cells assessed as accumulation at G0/G1 phase at 5 uM measured after 48 hrs by propidium iodide/RNase staining based flow cytometric analysis (reference value: 37.66 %); type: functional
[15] = system: Raji; assay: Induction of apoptosis in human Raji cells assessed as early apoptotic cells at 5 uM measured after 15 mins by Annexin-V-APC staining-based flow cytometric analysis (reference value: 0.021 %); type: functional
[16] = system: Raji; assay: Cell cycle arrest in human Raji cells assessed as accumulation at G0/G1 phase at 1 uM measured after 48 hrs by propidium iodide/RNase staining based flow cytometric analysis (reference value: 48.68 %); type: functional
[17] = system: Ramos; assay: Induction of apoptosis in human Ramos cells assessed as necrotic cells at 3 uM measured after 15 mins by Annexin-V-APC staining-based flow cytometric analysis (reference value: 1.50 %); type: functional
[18] = system: Raji; assay: Induction of apoptosis in human Raji cells assessed as early apoptotic cells at 0.1 uM measured after 15 mins by Annexin-V-APC staining-based flow cytometric analysis (reference value: 0.021 %); type: functional
[19] = system: Raji; assay: Cell cycle arrest in human Raji cells assessed as accumulation at G0/G1 phase at 5 uM measured after 48 hrs by propidium iodide/RNase staining based flow cytometric analysis (reference value: 48.68 %); type: functional
[20] = system: Ramos; assay: Cell cycle arrest in human Ramos cells assessed as accumulation at G2/M phase at 1 uM measured after 48 hrs by propidium iodide/RNase staining based flow cytometric analysis (reference value: 5.98 %); type: functional
[21] = target: T1, Tyrosine-protein kinase BTK; assay: Inhibition of BTK in anti-IgM-stimulated human Raji cells assessed as decrease in auto-phosphorylation at Y223 residue at 5 uM after 48 hrs by Western blot analysis; type: cell-based
Summary of the method: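 Cells were stimulated with anti-IgM and exposed to serial dilutions for 48 h. Lysis was in 2× Laemmli buffer with 2.5% β-mercaptoethanol at 4 °C for 15 min, then boiling for 5 min. Proteins were separated on 10% SDS-PAGE and moved to nitrocellulose. Blots were probed overnight (12–18 h, 4 °C) with phospho-BTK Tyr223, phospho-PLCγ2 Tyr1217 and β-actin antibodies (1:1000), then anti-rabbit HRP, with chemiluminescent detection.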

[22] = system: Ramos; assay: Induction of apoptosis in human Ramos cells assessed as viable cells at 3 uM measured after 15 mins by Annexin-V-APC staining-based flow cytometric analysis (reference value: 96.5 %); type: functional; details: 0.25 h, read-out: Activity
[23] = system: Ramos; assay: Antiproliferative activity against human Ramos cells at 40 uM measured after 72 hrs by CCK-8 assay relative to control; type: functional; details: Homo sapiens, Ramos, 72 h; summary of the method: as §1
[24] = system: Raji; assay: Cell cycle arrest in human Raji cells assessed as accumulation at S phase at 0.1 uM measured after 48 hrs by propidium iodide/RNase staining based flow cytometric analysis (reference value: 33.18 %); type: functional
[25] = system: Ramos; assay: Cell cycle arrest in human Ramos cells assessed as accumulation at G0/G1 phase at 0.1 uM measured after 48 hrs by propidium iodide/RNase staining based flow cytometric analysis (reference value: 37.66 %); type: functional
[26] = system: Ramos; assay: Induction of apoptosis in human Ramos cells assessed as necrotic cells at 5 uM measured after 15 mins by Annexin-V-APC staining-based flow cytometric analysis (reference value: 1.50 %); type: functional
[27] = system: Raji; assay: Cell cycle arrest in human Raji cells assessed as accumulation at S phase at 5 uM measured after 48 hrs by propidium iodide/RNase staining based flow cytometric analysis (reference value: 33.18 %); type: functional
[28] = system: Ramos; assay: Induction of apoptosis in human Ramos cells assessed as necrotic cells at 0.1 uM measured after 15 mins by Annexin-V-APC staining-based flow cytometric analysis (reference value: 1.50 %); type: functional
[29] = system: Raji; assay: Antiproliferative activity against human Raji cells measured after 72 hrs by CCK-8 assay; type: functional, cell-based; summary of the method: as §1
[30] = system: Raji; assay: Induction of apoptosis in human Raji cells assessed as viable cells at 3 uM measured after 15 mins by Annexin-V-APC staining-based flow cytometric analysis (reference value: 97.5 %); type: functional; details: 0.25 h, read-out: Activity
[31] = system: Raji; assay: Cell cycle arrest in human Raji cells assessed as accumulation at G2/M phase at 5 uM measured after 48 hrs by propidium iodide/RNase staining based flow cytometric analysis (reference value: 18.14 %); type: functional

T1 sequence (Q06187 whole entry): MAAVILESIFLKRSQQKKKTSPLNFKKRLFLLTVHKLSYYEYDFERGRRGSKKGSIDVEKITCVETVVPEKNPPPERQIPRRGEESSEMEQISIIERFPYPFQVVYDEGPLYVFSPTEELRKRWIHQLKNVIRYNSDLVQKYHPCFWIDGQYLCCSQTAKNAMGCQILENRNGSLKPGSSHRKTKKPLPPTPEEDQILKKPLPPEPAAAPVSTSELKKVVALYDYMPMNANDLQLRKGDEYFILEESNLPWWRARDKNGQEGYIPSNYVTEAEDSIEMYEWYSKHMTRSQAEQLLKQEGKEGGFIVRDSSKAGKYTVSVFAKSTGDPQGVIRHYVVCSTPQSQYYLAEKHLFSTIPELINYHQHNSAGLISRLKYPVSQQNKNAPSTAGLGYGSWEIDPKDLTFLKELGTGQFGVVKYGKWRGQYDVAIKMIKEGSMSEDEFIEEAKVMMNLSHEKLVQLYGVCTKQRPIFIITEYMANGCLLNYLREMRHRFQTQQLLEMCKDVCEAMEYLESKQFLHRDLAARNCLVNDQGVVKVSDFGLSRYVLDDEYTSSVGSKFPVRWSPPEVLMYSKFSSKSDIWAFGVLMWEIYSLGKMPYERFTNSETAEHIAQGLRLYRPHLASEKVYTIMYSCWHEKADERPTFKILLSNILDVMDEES

SMILES: CN1CCN(c2ccc(Nc3nc(-c4cccc(NC(=O)c5ccc(F)c(Cl)c5)c4)sc3C(N)=O)cc2)CC1
- Activity [1]: 2.23%
- Activity [2]: 0.28%
- IC50 [3]: 0.09 µM
- Activity [4]: 1.52%
- Activity [5]: 67.7%
- Activity [6]: 72.4%
- Activity [7]: 0.53%
- Activity [8]: 0.072%
- Activity [9]: 14.14%
- viability at 5 µM [10]: 0.15%
- Activity [11]: 2.17%
- inhibition at 40 µM [12]: 94.4%
- viability at 0.1 µM [13]: 97.8%
- Activity [14]: 83.68%
- Activity [15]: 0.091%
- Activity [16]: 54%
- Activity [17]: 6.17%
- Activity [18]: 0.01%
- Activity [19]: 82.55%
- Activity [20]: 11.39%
- inhibition [21]: Active
- viability at 3 µM [22]: 87.3%
- inhibition at 40 µM [23]: 97.5%
- Activity [24]: 33.63%
- Activity [25]: 40.13%
- Activity [26]: 25.7%
- Activity [27]: 1.26%
- Activity [28]: 1.61%
- IC50 [29]: 6.23 µM
- viability at 3 µM [30]: 95.6%
- Activity [31]: 16.19%
